From ChEMBL document CHEMBL1914427, “Design, synthesis and biological evaluation of benzo[1.3.2]dithiazolium ylide 1,1-dioxide derivatives as potential dual cyclooxygenase-2/5-lipoxygenase inhibitors” (Bioorg Med Chem, 2011)
The source made the active and inactive calls. The rule behind the calls is not given here.

Experiments:
[1] = molecular target: T1, Prostaglandin G/H synthase 2 (Homo sapiens) (UniProt P35354); test: Inhibition of human recombinant COX2 expressed in Sf21 cells assessed as conversion of arachidonic acid to PGE2 at 10 uM preincubated for 15 mins measured after 5 mins by enzyme immunoassay
T1 sequence (whole entry): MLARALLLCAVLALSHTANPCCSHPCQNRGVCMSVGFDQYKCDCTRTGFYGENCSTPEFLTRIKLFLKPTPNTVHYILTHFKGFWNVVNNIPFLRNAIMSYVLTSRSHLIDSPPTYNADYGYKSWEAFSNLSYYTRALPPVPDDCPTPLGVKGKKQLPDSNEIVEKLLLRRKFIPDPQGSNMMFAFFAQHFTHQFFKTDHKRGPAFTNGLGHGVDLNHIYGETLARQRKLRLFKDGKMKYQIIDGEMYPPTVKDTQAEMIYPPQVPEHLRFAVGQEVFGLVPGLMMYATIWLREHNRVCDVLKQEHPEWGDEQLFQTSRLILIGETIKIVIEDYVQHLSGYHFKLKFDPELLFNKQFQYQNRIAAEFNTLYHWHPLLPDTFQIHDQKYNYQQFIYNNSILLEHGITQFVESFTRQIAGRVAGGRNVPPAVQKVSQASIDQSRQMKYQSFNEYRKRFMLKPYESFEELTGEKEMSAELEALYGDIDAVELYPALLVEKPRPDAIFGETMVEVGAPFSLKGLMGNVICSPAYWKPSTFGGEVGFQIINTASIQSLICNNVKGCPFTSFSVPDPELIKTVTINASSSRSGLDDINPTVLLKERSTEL
How it was run: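 Human recombinant COX-2 (Sf21-expressed, 0.11 U) preincubated with compound 15 min at 37 °C in Tris–HCl pH 7.7 containing 1 mM glutathione, phenol and hematin. Reaction started with 0.3 arachidonic acid. Run by a contract lab.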

[2] = molecular target: T2, Polyunsaturated fatty acid 5-lipoxygenase (Homo sapiens) (UniProt P09917); test: Inhibition of […] human 5-LOX in human PBML assessed as inhibition of A23187-induced LTB4 production at 10 uM preincubated for 15 mins measured after 15 mins by enzyme immunoassay
T2 sequence (whole entry): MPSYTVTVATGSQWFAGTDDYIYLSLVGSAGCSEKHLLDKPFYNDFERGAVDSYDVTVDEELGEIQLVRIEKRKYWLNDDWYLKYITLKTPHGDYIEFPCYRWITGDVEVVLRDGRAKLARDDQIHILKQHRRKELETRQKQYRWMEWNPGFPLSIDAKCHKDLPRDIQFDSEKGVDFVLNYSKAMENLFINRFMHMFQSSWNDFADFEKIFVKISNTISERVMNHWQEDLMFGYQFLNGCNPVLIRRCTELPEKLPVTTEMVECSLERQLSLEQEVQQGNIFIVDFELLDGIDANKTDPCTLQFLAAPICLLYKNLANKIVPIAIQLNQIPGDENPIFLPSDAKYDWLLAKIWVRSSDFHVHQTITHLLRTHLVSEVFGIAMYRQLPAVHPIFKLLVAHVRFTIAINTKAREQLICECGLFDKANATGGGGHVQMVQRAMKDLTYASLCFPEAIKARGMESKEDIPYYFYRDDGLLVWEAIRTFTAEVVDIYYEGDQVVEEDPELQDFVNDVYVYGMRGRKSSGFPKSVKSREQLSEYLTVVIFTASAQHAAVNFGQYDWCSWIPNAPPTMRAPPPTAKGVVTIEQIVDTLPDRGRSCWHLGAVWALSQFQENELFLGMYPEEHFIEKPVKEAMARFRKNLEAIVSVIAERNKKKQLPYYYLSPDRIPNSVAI
How it was run: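 Human PBML (5 × 10⁶ cells/mL) in HBSS pH 7.4 preincubated with compound 15 min at 37 °C. Calcium ionophore A23187 (30) then added, 15 min at 37 °C, and reaction stopped with 1 N HCl.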

[3] = molecular target: T3, Polyunsaturated fatty acid 5-lipoxygenase (Homo sapiens, UniProt P09917); test: Inhibition of […] human PBML assessed as inhibition of A23187-induced LTB4 production preincubated for 15 mins measured after 15 mins by enzyme immunoassay
T3 sequence (P09917 whole entry): T2 sequence (whole entry)

[4] = test system: Rattus norvegicus; test: Antiinflammatory activity in Wistar rat assessed as inhibition of carrageenan-induced paw edema at 150 mg/kg, po administered 1 hr before carrageenan challenge measured after 3 hrs relative to vehicle treated control; type: functional
How it was run: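 Male Wistar rats given aspirin orally at 150 mg/kg, 1 h before intraplantar carrageenan (0.1 mL of 1% suspension) into the right hind paw. Hind paw edema read by plethysmometer 3 h after carrageenan; reduction taken relative to vehicle group.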

[5] = molecular target: T4, Prostaglandin G/H synthase 2 (Homo sapiens, UniProt P35354); test: Inhibition of human recombinant COX2 expressed in Sf21 cells assessed as conversion of arachidonic acid to PGE2 preincubated for 15 mins measured after 5 mins by enzyme immunoassay
T4 sequence (P35354 whole entry): T1 sequence (whole entry)

[6] = test system: Rattus norvegicus; test: Antiinflammatory activity in Wistar rat assessed as inhibition of carrageenan-induced paw edema at 100 mg/kg, ip administered 30 mins before carrageenan challenge measured after 3 hrs relative to vehicle treated control; type: functional; details: route intraperitoneal
How it was run: (§1)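 Male Wistar rats, held at 20–24 °C and 50–80% humidity on 12 h light/dark for at least three days, with chow and water unless fasted. Test article given IP at 10, 30 or 100 mg/kg in 1% Tween 80/0.9% NaCl, dosing volume 5 mL/kg, 30 min before intraplantar carrageenan (0.1 mL of 1% suspension) into the right hind paw. Edema read by plethysmometer at 3 h; inhibition taken relative to vehicle group.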

[7] = test system: Rattus norvegicus; test: Antiinflammatory activity in ip dosed Wistar rat assessed as inhibition of carrageenan-induced paw edema administered 30 mins before carrageenan challenge measured after 3 hrs; type: functional, organism-based; how it was run: as §1
[8] = test system: Rattus norvegicus; test: Antiinflammatory activity in Wistar rat assessed as inhibition of carrageenan-induced paw edema at 10 mg/kg, ip administered 30 mins before carrageenan challenge measured after 3 hrs relative to vehicle treated control; type: functional; details: route intraperitoneal; how it was run: as §1
[9] = test system: Rattus norvegicus; test: Antiinflammatory activity in Wistar rat assessed as inhibition of carrageenan-induced paw edema at 30 mg/kg, ip administered 30 mins before carrageenan challenge measured after 3 hrs relative to vehicle treated control; type: functional; details: route intraperitoneal; how it was run: as §1

NS(=O)(=O)c1ccc2c(c1)S(c1ccc(Cl)cc1)=NS2(=O)=O (stereo not drawn)
inhibition [1]: inactive | inhibition [2]: 19%

NS(=O)(=O)c1ccc2c(c1)S(c1ccc(Cl)cc1Cl)=NS2(=O)=O (stereo not drawn)
inhibition [1]: 9% | inhibition [2]: inactive

NS(=O)(=O)c1ccc2c(c1)S(c1ccc(Br)cc1)=NS2(=O)=O (stereo not drawn)
inhibition [2]: 14%

COc1cc(OC)cc(OCCS2=NS(=O)(=O)c3cc([N+](=O)[O-])ccc32)c1 (stereo not drawn)
inhibition [1]: 35% | IC50 [3]: 3.7 µM

O=S1(=O)N=C(c2ccc(Br)cc2)c2ccccc21
inhibition [1]: 0% | inhibition [2]: 11%

CC(=O)Oc1ccccc1C(=O)O [ASPIRIN]
inhibition in vivo at 150 mg/kg [4]: 38%

NS(=O)(=O)c1ccc2c(c1)S(c1ccc(F)cc1)=NS2(=O)=O (stereo not drawn)
inhibition [1]: 2% | inhibition [2]: 9%

COc1ccc(S2=NS(=O)(=O)c3cc([N+](=O)[O-])ccc32)cc1OC (stereo not drawn)
inhibition [1]: 15% | IC50 [3]: 0.68 µM

Cc1ccc2c(c1)S(=O)(=O)N=S2c1ccc(Br)cc1 (stereo not drawn)
inhibition [1]: 14% | IC50 [3]: 6.05 µM

NS(=O)(=O)c1ccc2c(c1)S(c1cccc(Br)c1)=NS2(=O)=O (stereo not drawn)
inhibition [1]: 7% | inhibition [2]: 28%

NS(=O)(=O)c1cc2c(cc1Cl)S(c1ccc(Br)cc1)=NS2(=O)=O (stereo not drawn)
IC50 [5]: 2300 nM | IC50 [3]: 25.8 µM

CC(C)c1ccc(S2=NS(=O)(=O)c3ccc(S(N)(=O)=O)cc32)cc1 (stereo not drawn)
inhibition [1]: 10% | inhibition [2]: 19%

O=[N+]([O-])c1ccc2c(c1)S(=O)(=O)N=S2c1ccncc1 (stereo not drawn)
inhibition [1]: 15% | inhibition [2]: 17%

NS(=O)(=O)c1ccc2c(c1)S(c1ccc(Cl)c(Cl)c1)=NS2(=O)=O (stereo not drawn)
inhibition [1]: 14% | inhibition [2]: inactive

O=[N+]([O-])c1ccc2c(c1)S(=O)(=O)N=S2c1ccc(-c2ccccc2)cc1 (stereo not drawn)
IC50 [5]: 500 nM | IC50 [3]: 0.15 µM

CC(C)(C)c1ccc(S2=NS(=O)(=O)c3cc(S(N)(=O)=O)ccc32)cc1 (stereo not drawn)
inhibition [1]: 21% | inhibition [2]: 23%

Cc1ccc(S2=NS(=O)(=O)c3ccc(S(N)(=O)=O)cc32)cc1 (stereo not drawn)
inhibition [1]: 2% | inhibition [2]: 9%

NS(=O)(=O)c1ccc2c(c1)S(=O)(=O)N=S2c1ccc(-c2ccccc2)cc1 (stereo not drawn)
inhibition [1]: 31% | IC50 [3]: 3.45 µM

CC(C)c1ccc(S2=NS(=O)(=O)c3cc([N+](=O)[O-])ccc32)cc1 (stereo not drawn)
IC50 [5]: 730 nM | IC50 [3]: 0.36 µM

NS(=O)(=O)c1ccc2c(c1)S(c1ccc(C(F)(F)F)cc1)=NS2(=O)=O (stereo not drawn)
inhibition [1]: inactive | inhibition [2]: 37%

COc1ccc(S2=NS(=O)(=O)c3ccc(S(N)(=O)=O)cc32)cc1OC (stereo not drawn)
inhibition [1]: 6% | inhibition [2]: inactive

CC(C)c1ccc(S2=NS(=O)(=O)c3cc(S(N)(=O)=O)ccc32)cc1 (stereo not drawn)
inhibition [1]: 44% | inhibition [2]: 42%

COC1(c2cc(F)cc(OCCS3=NS(=O)(=O)c4cc([N+](=O)[O-])ccc43)c2)CCOCC1 (stereo not drawn)
inhibition [1]: 25% | inhibition [2]: 25%

O=S1(=O)N=S(c2ccccc2)c2ccccc21 (stereo not drawn)
inhibition [1]: 0% | inhibition [2]: 14%

COc1ccc(S2=NS(=O)(=O)c3cc([N+](=O)[O-])ccc32)cc1 (stereo not drawn)
IC50 [5]: 880 nM | IC50 [3]: 0.35 µM

NS(=O)(=O)c1ccc2c(c1)S(=O)(=O)N=S2c1ccc(Br)cc1 (stereo not drawn)
inhibition [1]: 0% | IC50 [3]: 91.1 µM

CS(=O)(=O)c1ccc2c(c1)S(=O)(=O)N=S2c1ccc(Br)cc1 (stereo not drawn)
IC50 [5]: 1800 nM | IC50 [3]: 13.5 µM

O=[N+]([O-])c1ccc2c(c1)S(=O)(=O)N=S2c1ccc(C(F)(F)F)cc1 (stereo not drawn)
IC50 [5]: 2990 nM | IC50 [3]: 3.09 µM

Cc1ccc(S2=NS(=O)(=O)c3ccc(S(N)(=O)=O)cc32)c(C)c1 (stereo not drawn)
inhibition [1]: inactive | inhibition [2]: inactive

COC(=O)c1ccc2c(c1)S(=O)(=O)N=S2c1ccc(Br)cc1 (stereo not drawn)
inhibition [1]: 33% | IC50 [3]: 4.1 µM

CCc1ccc(C2=NS(=O)(=O)c3cc(S(N)(=O)=O)ccc32)cc1
inhibition [1]: 0% | inhibition [2]: 8%

Cc1ccc(S2=NS(=O)(=O)c3ccc(S(N)(=O)=O)cc32)cc1C (stereo not drawn)
inhibition [1]: 15% | inhibition [2]: inactive

NC(=O)c1ccc2c(c1)S(=O)(=O)N=S2c1ccc(Br)cc1 (stereo not drawn)
inhibition [1]: 0% | inhibition [2]: 15%

CCc1ccc(S2=NS(=O)(=O)c3ccc(S(N)(=O)=O)cc32)cc1 (stereo not drawn)
inhibition [1]: inactive | inhibition [2]: 7%

CC(C)(C)c1ccc(S2=NS(=O)(=O)c3cc([N+](=O)[O-])ccc32)cc1 (stereo not drawn)
inhibition in vivo at 100 mg/kg [6]: 65% | inhibition [7]: Dose-dependent effect | IC50 [5]: 270 nM | inhibition in vivo at 10 mg/kg [8]: 14% | inhibition in vivo at 30 mg/kg [9]: 27% | IC50 [3]: 0.3 µM

CCc1ccc(S2=NS(=O)(=O)c3cc([N+](=O)[O-])ccc32)cc1 (stereo not drawn)
IC50 [5]: 1700 nM | IC50 [3]: 0.18 µM

NS(=O)(=O)c1ccc2c(c1)S(c1ccc(F)cc1F)=NS2(=O)=O (stereo not drawn)
inhibition [1]: inactive | inhibition [2]: inactive

CC(C)(C)c1ccc(S2=NS(=O)(=O)c3ccc(S(N)(=O)=O)cc32)cc1 (stereo not drawn)
inhibition [1]: inactive | inhibition [2]: 25%

COc1ccc(S2=NS(=O)(=O)c3ccc(S(N)(=O)=O)cc32)cc1 (stereo not drawn)
inhibition [1]: inactive | inhibition [2]: 21%

O=C(O)c1ccc2c(c1)S(=O)(=O)N=S2c1ccc(Br)cc1 (stereo not drawn)
inhibition [1]: 7% | inhibition [2]: 2%

Cc1ccc(C2=NS(=O)(=O)c3ccccc32)cc1
inhibition [1]: 16% | inhibition [2]: 9%

O=S1(=O)N=S(c2ccc(Br)cc2)c2ccccc21 (stereo not drawn)
inhibition [1]: 2% | inhibition [2]: 33%

CCc1ccc(S2=NS(=O)(=O)c3cc(S(C)(=O)=O)ccc32)cc1 (stereo not drawn)
inhibition [1]: 43% | inhibition [2]: 35%
